These results are taken from ChEMBL document CHEMBL3232793, “Fused heterocyclic compounds bearing bridgehead nitrogen as potent HIV-1 NNRTIs. Part 1: design, synthesis and biological evaluation of novel 5,7-disubstituted pyrazolo[1,5-a]pyrimidine derivatives” (Bioorg Med Chem, 2014).

Where only a bound is given, the exact number is not on record here.

In data set [1] the test system is Human immunodeficiency virus 1. Kind of data set: Antiviral activity against HIV1 3B infected in human MT4 cells assessed as virus-induced cytopathic effect by MTT assay. The format is functional, organism-based. The settings on record: Human immunodeficiency virus 1, 3B. A digest of the protocol: (§1)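 MT-4 cells, resuspended at 6 × 10⁵ cells/mL, infected with HIV-1 IIIB or HIV-2 ROD at 100–300 CCID50. Compounds added at assay start as serial five-fold dilutions in triplicate wells. Viability read spectrophotometrically by MTT 5 days after infection.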
(Cytopathic effects are the visible damage that an infection or toxin causes in cultured cells.)

The nature of data set [2]: Cytotoxicity against human MT4 cells assessed as cell viability by MTT assay. The format is cell-based. The essentials: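 Mock-infected MT-4 cells at 6 × 10⁵ cells/mL, run in parallel triplicate wells with the infected series. Compounds given as serial five-fold dilutions. MTT viability read spectrophotometrically at day 5.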
In general terms: Tetrazolium assays rely on reduction of a dye to a coloured formazan, in cell work by metabolically active cells.

Data set [3] deals with Human immunodeficiency virus 2. Description: Antiviral activity against HIV2 ROD infected in human MT4 cells assessed as virus-induced cytopathic effect by MTT assay. The format is functional, organism-based. The settings on record: Human immunodeficiency virus 2, ISOLATE ROD. A digest of the protocol: as §1
Data set [4] in a line: Selectivity index, ratio of CC50 for human MT4 cells to EC50 for HIV1 3B. The class given is toxicity, cell-based. Particulars: read-out: Ratio CC50/EC50. The essentials:
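Selectivity index = CC50 (mock-infected MT-4 cells) / EC50 (IIIB or ROD protection). Both values come from the same 5-day MTT assay run in parallel triplicate wells.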

The test system of data set [5] is Human immunodeficiency virus 1. Kind of data set: Antiviral activity against wild type HIV1 infected in human Hela-JC53 cells assessed as inhibition of viral replication by luciferase reporter gene assay. The format is functional, organism-based. The settings on record: Human immunodeficiency virus 1, Hela-JC53.
In data set [6] the test system is Human immunodeficiency virus 1. Kind of data set: Antiviral activity against NNRTI-resistant HIV1 harboring K103N mutant infected in human Hela-JC53 cells assessed as inhibition of viral replication by luciferase reporter gene assay relative wild type HIV1. The format is functional. In general terms: Reporter assays use an easily measured gene product as a stand-in for the process of interest.

Data set [7] has as its system Human immunodeficiency virus 1. Description: Antiviral activity against NNRTI-resistant HIV1 harboring Y181C mutant infected in human Hela-JC53 cells assessed as inhibition of viral replication by luciferase reporter gene assay relative wild type HIV1. The class given is functional.
A short description of data set [8]: Selectivity index, ratio of compound activity for human HeLa cells to EC50 for wild type HIV1. The settings on record: read-out: Selectivity Index. The class given is toxicity, cell-based.
The target in data set [9] is Human immunodeficiency virus type 1 reverse transcriptase (Human immunodeficiency virus 1, UniProt Q72547). Description: Inhibition of recombinant HIV1 reverse transcriptase assessed as inhibition of biotin-dUTP incorporation in to poly [A] x oligo[dT]15 by ELISA. A digest of the protocol: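 Colorimetric kit (Roche) ELISA. Homopolymer template/primer bound to the microplate, with biotin-dUTP as the labelled nucleotide and 4 ng recombinant HIV-1 RT per well. Compounds tested at several concentrations.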

In general, EC50 refers to the concentration at which the effect is half-maximal. By CC50 is commonly meant the concentration at which the toxic effect on the cells reaches its halfway point. As to `Cc1ccnc2c1NC(=O)c1cccnc1N2C1CC1` [NEVIRAPINE], in [1], the EC50 was 170 nM. In addition, the CC50 in data set [2] is over 15000 nM.

With `Cc1cc(C#N)cc(C)c1Oc1nc(Nc2ccc(C#N)cc2)nc(N)c1Br` [ETRAVIRINE], the half-maximal effective concentration (EC50) in [3] is 11 nM. The CC50 in data set [2] is over 4600 nM.

For the molecule `CC(C)Nc1cccnc1N1CCN(C(=O)c2cc3cc(NS(C)(=O)=O)ccc3[nH]2)CC1` [DELAVIRDINE], in data set [2], the cytotoxic concentration (CC50) is over 43800 nM. For the same molecule, the selectivity ratio in data set [4] was over 277.

For `Cc1cc(C#N)cc(C)c1Oc1nc(Nc2ccc(C#N)cc2)nc2cc[nH]c12`, in [5], the EC50 came to 0.8 nM. Also, the “fold change (FC)” value in data set [6] and in [7] was 3.8 in each case. Also, the selectivity ratio in [8] was over 50000.

In general, IC50 refers to the concentration needed to halve the response being measured. Regarding `Cc1cc(C)c(Oc2cc(Nc3ccc(C#N)cc3)nc3ccnn23)c(C)c1`, the IC50 in data set [9] came out at 2260 nM.

Take `Cc1cc(C#N)cc(C)c1Oc1nc(Nc2ccc(C#N)cc2)nc2[nH]ccc12`: the EC50 in data set [5] came out at 0.9 nM. For the same molecule, the “fold change (FC)” value in [6] and in data set [7] was 11 in each case. Also, the selectivity ratio in [8] was over 50000.
